From ChEMBL document CHEMBL1152833, “Synthesis of some novel N4-(naphtha[1,2-d]thiazol-2-yl)semicarbazides as potential anticonvulsants” (Eur J Med Chem, 2009)
Calls of active or inactive are those of the source.

How the values were obtained:
[1] = tested on: Mus musculus; assay: Toxicity to Swiss albino mouse assessed as occurrence of myoclonic jerks at 300 mg/kg, ip after 0.5 hrs; format: organism-based; set-up: dose 300 mg/kg, route intraperitoneal; details: in vivo
[2] = tested on: Mus musculus; assay: Anticonvulsant activity against maximal electroshock-induced seizures in Swiss albino mouse at 300 mg/kg, ip after 4 hrs by MES test; format: functional, organism-based; set-up: dose 300 mg/kg
Summary of the method: (§1)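 Male Swiss albino mice (18–25 g) received compound i.p. at 30, 100 and 300 mg/kg. MES seizures were induced after 0.5 and 4 h, with a drop of 0.9% saline placed in the eye before the electrodes went on. Protection meant abolition of the hind-limb tonic extensor component. The tabulated value is the minimum dose protecting half or more of the mice.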

[3] = tested on: Mus musculus; assay: Anticonvulsant activity in ip dosed Swiss albino mouse assessed as minimum drug concentration required for inhibition of maximal electroshock-induced seizure in half or more of mouse after 0.5 hrs by MES test; format: functional; summary of the method: as §1
[4] = tested on: Mus musculus; assay: Neurotoxicity in ip dosed Swiss albino mouse assessed as minimum drug concentration required for falling off the rotarod by half or more of mouse after 4 hrs by rotarod test; format: toxicity, organism-based; details: in vivo
Summary of the method: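 Rotarod test in male Swiss albino mice (18–25 g) after i.p. dosing at 30, 100 and 300 mg/kg, read at 0.5 and 4 h. Mice falling within 30 s in a pre-check were excluded. Neurotoxicity was scored as the minimum dose at which half or more of the mice fell off the rod.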

[5] = tested on: Mus musculus; assay: Anticonvulsant activity in ip dosed Swiss albino mouse assessed as minimum drug concentration required for inhibition of pentylenetetrazole-induced seizures in half or more of mouse after 4 hrs by scPTZ test; format: functional
Summary of the method: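 Male Swiss albino mice (18–25 g) were dosed i.p. at 30, 100 and 300 mg/kg, examined at 0.5 and 4 h. PTZ 85 mg/kg (CD97) was given and the animals were […]. Protection meant absence of any threshold convulsion, i.e. clonic spasm lasting at least 5 s. The value is the minimum dose active in half or more of the mice.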

[6] = tested on: Mus musculus; assay: Neurotoxicity in Swiss albino mouse at 300 mg/kg, ip after 0.5 hrs by rotarod test; format: toxicity, organism-based; set-up: dose 300 mg/kg, route intraperitoneal; details: in vivo
Summary of the method: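 Male Swiss albino mice (18-25 g) received the compound i.p. at 30, 100 or 300 mg/kg and were tested on the rotarod 0.5 and 4 h later. Mice were pre-checked, and any that fell off within 30 s were excluded. Neurotoxicity was scored as falling off the rod. The value is the minimum dose affecting half or more of the mice.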

In the case of `C/C(=N\NC(=O)Nc1nc2c(ccc3ccccc32)s1)c1ccc(C)cc1`, the Activity [1] is reported as “Toxic”, the Activity [2] is reported as “inactive” and the Activity [3] is reported as 300 mg/kg. The Activity [4] was 300 mg/kg, the Activity [5] was 300 mg/kg and the Activity [6] was “Non-toxic”.
